The RNAGym collection of RNA variant scans (doi:10.1002/anie.201605470)

B1: Osa-1-4 twister ribozyme (parent)
chain: CCGCCUAACACUGCCAAUGCCGGUCCCAAGCCCGGAUAAAAGUGGAGGGGGCGG

Variants of: B1
Assay: self-cleavage, relative activity (ratio to wild type); higher = more cleavage; co-transcriptional
How it was run: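 For each read, cleavage status was taken from whether upstream sequence was present. The reads came from an Oryza sativa twister ribozyme of 54 nucleotides, whose DNA template was synthesised with 97 % wild-type base and 1 % of each other base at the 48 positions downstream of the cleavage site. The template was transcribed in vitro at 37 °C for 2 h with co-transcriptional self-cleavage, and the RNA was reverse-transcribed using a template-switching oligonucleotide, PCR-amplified and deep-sequenced. Relative activity is the fraction cleaved normalised to wild type.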

self-cleavage, 0.46:
A16G G51U

self-cleavage, 0.59:
C15U G35A
A16G C9A

self-cleavage, 0.6:
A16G G47A
A16G A28G
A16C G42A

self-cleavage, 0.51:
A16C C9G
C15U U18A

self-cleavage, 1.01:
A16C A38C
A16C A38U
A16G A36G
A16G
A16C A36G
A16G A39C

self-cleavage, 1.06:
A16G A36U

self-cleavage, 0.05:
A16C G45C
A16C A29C
A16G G30C
A16C G49C
C15U G49A
C15U G47U
C15U G47C
C15U G48A
C15U G48C
A16C G30C
A16C G47C
C15U G53C

self-cleavage, 0.11:
A16C A29G
A16C U24A
A16G A46U
A16G A40C
A16C G42C
C15U U12A

self-cleavage, 0.31:
A16C G22U

self-cleavage, 0.13:
A16C A8C
A16C G19C
A16C C27A
A16G A7U
A16G C26G
A16C G47U

self-cleavage, 0.61:
A16G A7G
A16C G35A
A16G C15A

self-cleavage, 0.95:
A16C G44A
A16C A39G
A16C A39U
A16G G50C
A16G G44U
A16G C11U

self-cleavage, 0.85:
A16C U18G
A16G C11A

self-cleavage, 0.23:
C15U G44C
C15U G50C
A16C G34C

self-cleavage, 0.02:
A16G G13C

self-cleavage, 0.68:
A16G G23A

self-cleavage, 0.74:
A16C A41C
A16G G34C
A16G A41G

self-cleavage, 0.16:
C15U G44U
A16G C25G
A16G C31G
A16C U43G
A16C A28G
C15U G54A
C15U U43A
A16G G53C

self-cleavage, 0.63:
A16C A41G

self-cleavage, 0.38:
A16G C27A

self-cleavage, 0.48:
A16G U24A

self-cleavage, 0.54:
A16C C15G
A16C A40G

self-cleavage, 1.02:
A16C U37C
A16G U37G
A16G G50U

self-cleavage, 0.76:
C15U U37G
A16C A28U
A16C G22A
A16G A8G
A16C C26U

self-cleavage, 0.77:
A16C C9U
A16G G50A
A16G A40G

self-cleavage, 0.64:
A16G C14U
A16C G35U

self-cleavage, 0.36:
C15U U37C
A16C A8G

self-cleavage, 0.88:
A16C G54U
A16G A40U

self-cleavage, 0.12:
C15U G42A
A16G C21G
A16C C32G
C15U U43G
A16C C20G
A16C G51C
C15U G53A

self-cleavage, 0.45:
A16C C21A
A16G C15U

self-cleavage, 0.44:
A16C U12C
A16C G34A

self-cleavage, 0.35:
C15U G35U
A16C G51U

self-cleavage, 1:
A16G G22A
A16G A28C
A16G C52G

self-cleavage, 0.09:
A16C G45U
A16G G23C
A16C U12G
A16C G49A
A16C C32U
A16C G53C
C15U U43C
C15U G34C
A16G A8C
A16G C32U

self-cleavage, 0.34:
A16C G34U

self-cleavage, 0.49:
A16G G47U

self-cleavage, 0.19:
A16C A8U
A16C G19U
A16G G22C
A16G G45U
A16G C20G
A16G C32G

self-cleavage, 1.03:
A16G U37C

self-cleavage, 0.08:
A16G G49C
C15U G44A
A16C G49U
A16G A7C
A16C C14A
A16G C26A
A16G A29C
A16C G13A
A16G G45C
A16C C33A
A16C C25A
A16C C21G
A16G C32A
A16G C33G

self-cleavage, 0.04:
A16C G23C
A16G G30U
A16G G30A
C15U U24C
C15U U24A
C15U G51C
A16G U24G
A16C U24G
A16C C31A
C15U G49U
C15U G49C
C15U G45A
C15U G45C
A16C G13U
A16C G13C
A16U A7C
A16C G30A
A16C G30U
A16G G13U

self-cleavage, 0.33:
A16C A36C
A16C U43C

self-cleavage, 0.22:
A16G G51C

self-cleavage, 0.62:
C15U U37A
A16C G19A
A16C C15U
A16G G42C
A16G U43G

self-cleavage, 0.9:
A16C C52A
A16C A17G
A16G A39G

self-cleavage, 0.65:
A16C G53A
A16G C11G

self-cleavage, 0.94:
A16C G44U
A16G C25U
A16G C31U
A16G A17U

self-cleavage, 0.25:
A16C G53U

self-cleavage, 0.91:
A16C U18C
A16G A17C
A16G G53A

self-cleavage, 0.43:
C15U G50U
C15U G54U

self-cleavage, 0.86:
A16G A36C
A16C G54A
A16G G42A
A16G C20A
A16C C11U

self-cleavage, 0.47:
C15U G50A

self-cleavage, 0.3:
A16G G49U

self-cleavage, 0.17:
A16C G45A
A16C U24C
A16C A7G
A16C G35C
A16C C11G

self-cleavage, 0.78:
A16G C15G

self-cleavage, 1.05:
A16G A38U
A16G A41U

self-cleavage, 0.03:
C15U U24G
C15U G30U
A16G C31A
C15U G45U
C15U G48U
A16C C26A

self-cleavage, 0.2:
A16G G47C
A16G G13A

self-cleavage, 0.58:
A16G U24C
A16C C11A

self-cleavage, 0.14:
A16C G23A
A16G G23U
C15U G54C
A16C G47A

self-cleavage, 0.53:
A16G C14G
A16G U43C
A16G U12C
A16C G51A

self-cleavage, 0.89:
A16C A39C
A16G U43A

self-cleavage, 0.37:
A16G C27U

self-cleavage, 0.4:
A16G G19C

self-cleavage, 0.93:
A16G G54U
A16G G35U
A16G C26U
A16C C20U
A16C C21U

self-cleavage, 0.97:
A16C G44C
A16C A41U
A16G A38G
A16C
A16U
A16G U18C
A16G A39U
A16G C52A
A16C G50U
A16G U12A

self-cleavage, 0.92:
A16G C9G
A16C U18A
A16G U18A
A16G A17G
A16G A28U

self-cleavage, 0.57:
A16G G19U
A16G G42U

self-cleavage, 0.82:
A16G G51A
A16G G22U
A16C G54C
A16G G34U
A16C G50C

self-cleavage, 0.8:
A16G G35C
A16G C21A

self-cleavage, 0.96:
A16C C52G
A16C A38G
A16C U37G
A16G G44A
A16G G44C

self-cleavage, 0.55:
A16C C31U
A16G G45A
A16C C33U
A16G U12G

self-cleavage, 0.5:
A16C C9A
A16G A8U

self-cleavage, 0.15:
A16G C14A
C15U G51A
A16G A46C
A16G C27G
A16C A7U
C15U G34U
A16G G48C

self-cleavage, 0.07:
A16C A29U
C15U G35C
C15U G51U
A16C G48C
A16C A40C
A16C G22C
A16C A7C
A16C C32A
A16C A46U

self-cleavage, 0.1:
A16C C27U
A16C C31G
A16G A46G
A16C C25G
A16G G48U
C15U U12G
A16C C26G
C15U G53U

self-cleavage, 0.99:
A16G G54C
A16C A36U
A16G C20U
A16G C52U
A16G A41C

self-cleavage, 0.71:
A16C U12A
A16C G50A
A16G G53U

self-cleavage, 0.98:
A16G G19A
A16G G54A
A16C C52U
A16G A38C
A16C A17U
A16G C21U

self-cleavage, 0.39:
A16C C15A
A16G A29G
C15U U18G

self-cleavage, 0.24:
A16G C25A

self-cleavage, 0.87:
A16G G35A
A16G U37A
A16C A17C
A16G C33U

self-cleavage, 0.84:
A16G C9U
A16C U37A
A16G G34A

self-cleavage, 0.29:
A16C C14G

self-cleavage, 0.7:
A16C U43A

self-cleavage, 0.52:
A16C A40U
C15U U18C
A16C G42U

self-cleavage, 0.06:
A16C G23U
C15U G42C
C15U G42U
A16C C27G
A16C G48U
A16C G48A
A16U A7U
C15U G47A
A16C C33G
C15U U12C
A16C A46G
A16C A46C

self-cleavage, 0.72:
A16C C25U

self-cleavage, 0.27:
A16G G49A
A16C C14U
A16G A29U
A16U A7G

self-cleavage, 0.83:
A16G U18G
A16C A28C
A16C C20A

self-cleavage, 0.18:
A16G G48A

self-cleavage, 0.21:
C15U G34A

self-cleavage, 0.26:
A16G C33A
